Source: PubChem (several laboratories)
An excerpt weighted towards active compounds, which were near 2.9% of everything screened.
PKA inh = inhibitors of human PKA kinase activity, primary screen, biochemical, ATP-depletion luminescence, Kemptide substrate; cAMP-dependent protein kinase catalytic subunit alpha (Homo sapiens), P17612; PKA Kemptide phosphorylation, Kinase-Glo ATP luminescence; inhibition, % at 6 µM; 65,000 tested, 0.1% active;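 active = inhibition above the screen-wide mean inhibition plus 3 SD, cut at about 21% in these data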
SF-1 act = activators of human SF-1, primary screen, cell-based, CHO-K1, Gal4-SF-1 LBD, luciferase luminescence; CHO-K1 Gal4-SF-1 LBD luciferase reporter; % increase over DMSO SF-1-specific signal; activation, % at 10 µM; 65,000 tested, 1.9% active;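 active = activation above the mean activation of all tested compounds plus 3 SD, cut at about 50% in these data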
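Test system: CHO-K1 cells with Gal4–hSF-1 LBD chimera plus Gal4-driven luciferase; Input: 4,000 cells/well; Compound: 10 µM only; Times: 20 h compound treatment, 37 °C; Measured by: steady-glow luciferase luminescence, read after 15 min reagent incubation; Measure: percent activation versus DMSO; Control set: DMSO and mock-transfected background; Replicates: one test per compound.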
RORA act = activators of orphan receptor RORA, primary screen, cell-based, luminescence. Nuclear receptor ROR-alpha (Homo sapiens), P35398. CHO-K1 Gal4-RORA LBD luciferase reporter; percent increase over mock-subtracted basal signal. activation, % at 10 µM. 65,000 tested, 1.5% active;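 active = activation above the mean of all tested compounds plus 3 SD, cut at about 49% in these data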;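 also: 0% = DMSO-treated RORA cells and 100% = added signal equal to DMSO minus mock-transfected cells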
JNK3 inh = JNK3 kinase activity inhibitors, primary screen, biochemical, human, purified enzyme | Mitogen-activated protein kinase 10 (Homo sapiens), P53779 | HTS | inhibition, % at 8 µM | 60,000 tested, 0.61% active | AID 746, 2007; in the data active = inhibition above about 17%;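 also: 0% = DMSO and 100% = reference inhibitor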
Target sequence (P53779 whole entry, looked up): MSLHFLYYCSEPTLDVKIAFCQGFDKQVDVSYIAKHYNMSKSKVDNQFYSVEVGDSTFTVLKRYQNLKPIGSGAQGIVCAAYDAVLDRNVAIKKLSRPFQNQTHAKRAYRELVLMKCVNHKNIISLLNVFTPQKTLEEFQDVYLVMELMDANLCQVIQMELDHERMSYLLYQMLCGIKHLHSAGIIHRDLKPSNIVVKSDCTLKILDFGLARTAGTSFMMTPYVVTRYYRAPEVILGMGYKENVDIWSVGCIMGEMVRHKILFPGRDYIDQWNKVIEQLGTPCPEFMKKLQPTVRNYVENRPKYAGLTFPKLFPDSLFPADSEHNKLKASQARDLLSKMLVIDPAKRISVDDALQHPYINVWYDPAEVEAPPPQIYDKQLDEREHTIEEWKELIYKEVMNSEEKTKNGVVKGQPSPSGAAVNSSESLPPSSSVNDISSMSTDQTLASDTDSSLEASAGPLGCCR
mHtt clearance = clearance of mutant huntingtin inclusions, primary screen, imaging, HeLa Exon1htt(103Q)mCFP, confocal imaging; aggregate imaging; zero = plate's median compound well; AID 853, 2007; inhibition, % at 1.5 µM; 47,000 tested, 0.42% active;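 active = inhibition of aggregate fluorescence above about 70%, also judged a hit by eye on the cell image, limit read from the data, passing the limit was not always enough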;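 also: cells exposed to compound for three days before fixation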
ROCK2 blocker = inhibitors of human ROCK2 kinase, primary screen, biochemical, high-throughput, luminescence. Rho-associated protein kinase 2 (Homo sapiens), O75116. purified ROCK2, Kinase-Glo ATP depletion luminescence. inhibition, % at 6 µM. 60,000 tested, 0.35% active;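 active = inhibition above the screen-wide mean inhibition plus 3 SD, cut at about 18% in these data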;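 also: plate controls were DMSO wells for no effect and Y-27632 control wells after no-enzyme background subtraction for full effect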
* marks the source's active call; other numbers are inactive results; . = no result shown.

SMILES | PKA inh | SF-1 act | RORA act | JNK3 inh | mHtt clearance | ROCK2 blocker
COCCCn1cnc2c(c1=O)c1nc3ccccc3nc1n2-c1ccccc1 | 5.1 | 20.3 | -30.9 | 1.1 | -83.5 | 3.1
Cn1c(=O)c2c(nc(CN3CCN(C(=O)c4ccco4)CC3)n2Cc2ccc(Cl)cc2)n(C)c1=O | -2.8 | 21.0 | 8.4 | 2.6 | . | 1.7
CCN(CC)C(=O)Oc1ccc2c(=O)c(-c3ccc(OC)cc3)coc2c1 | 10.1 | 71.2* | 68.7* | 3.9 | -67.9 | 6.0
O=C(Nc1ccc(Cl)c(Cl)c1)N1CC=CCC1 | 9.2 | 55.4* | 57.8* | 6.3 | . | 3.6
Cn1c(SC/C=C/c2ccccc2)nnc1-c1cnccn1 | 4.8 | 5.0 | 8.6 | -0.3 | 30.9 | 4.7
O=C(c1cccc(Cl)c1)N1CCN(Cc2ccccc2F)CC1 | 9.2 | 23.3 | -13.6 | 3.5 | 26.5 | 6.7
O=C(Nc1ccccc1)c1cnc2n(c1=O)CCS2 | 6.2 | 30.1 | 36.6 | -0.6 | -2.8 | 1.7
Cc1ccc(C(C)C)c(OCCNc2nc3c(c(=O)n(C)c(=O)n3C)n2C)c1 | 2.5 | -48.9 | -1.1 | -1.8 | . | 1.9
COc1ccc(CCC(=O)Nc2ccc3c(c2)OCCO3)cc1 | 10.5 | -12.7 | 55.7* | 1.7 | -3.3 | 5.5
O=c1[nH]c2ccccc2nc1-c1cccs1 | -1.2 | 54.2* | 9.0 | 12.5 | . | 0.7
O=C(Cn1c(=O)[nH]c2ccsc2c1=O)NC1CCCCCC1 | 9.1 | 8.1 | -8.3 | . | . | .
COc1ccc(OC)c(C2C(C(=O)c3ccco3)=C(O)C(=O)N2CCCN2CCOCC2)c1 (stereo unspecified) | 2.2 | -2.1 | 14.4 | -3.6 | . | 4.8
O=C(COc1ccccc1)Nc1nc2ccccc2[nH]1 | 9.3 | 60.3* | 55.1* | 1.3 | . | 2.7
CC(CCc1ccccc1)NC(=O)C1CCN(S(=O)(=O)c2cnc[nH]2)CC1 (stereo unspecified) | -0.7 | -5.8 | -11.1 | 0.5 | . | 1.1
CC1(C)OC(=O)C2(Cc3ccccc3N3CCCCC32)C(=O)O1 (stereo unspecified) | 3.4 | -9.7 | -5.6 | -2.9 | -9.5 | 1.8
Cc1ccc2c(CC(=O)N3CCc4ccccc43)coc2c1 | -0.5 | 86.6* | 48.0 | 2.6 | . | 0.6
CCN1CCCC1CNC(=O)C(=O)Nc1ccccc1OC (stereo unspecified) | . | . | . | . | -27.3 | .
Cc1ccc(NC(=O)N2CCC(C(=O)NCc3ccccc3)CC2)cc1 | 13.2 | 21.3 | -19.6 | 2.0 | -5.5 | 2.9
c1ccc2c(c1)Cc1cc(CN3CCOCC3)ccc1-2 | 7.2 | 28.4 | 67.7* | -5.2 | . | 5.9
Nc1c(C(=O)NC2CCCC2)c2nc3ccccc3nc2n1/N=C/c1cccnc1 | 1.7 | -9.2 | -17.4 | -5.1 | . | 1.1
c1ccc(-c2nnc(-c3ccco3)o2)cc1 | -0.2 | 51.0* | 23.3 | -0.4 | . | -0.6
CCCc1cc(C(=O)Nc2ccc(F)cc2F)no1 | . | . | . | . | -74.3 | .
Clc1ccccc1OCCn1cnc2ccccc21 | 3.7 | -7.7 | 51.1* | -0.1 | . | 2.8
COc1cccc(-c2csc(NC(=O)C3CC3)n2)c1 | 4.8 | 60.1* | 74.4* | -10.6 | . | -2.1
N#Cc1c(-c2ccco2)nc(SCC(=O)Nc2cccc(Cl)c2)[nH]c1=O | 2.0 | -21.5 | -7.1 | 25.1* | . | -1.0
SMILES | PKA inh | SF-1 act | RORA act | JNK3 inh | mHtt clearance | ROCK2 blocker
O=C(CSCc1cccc(F)c1)N1CCN(c2ccccc2)CC1 | 3.3 | 30.8 | 52.6* | . | . | .
COc1ccc(-c2c3c([nH]c(=S)c2C#N)CCC3)cc1 | 1.1 | -8.0 | -7.5 | 46.0* | 70.7* | 1.3
COc1ccc(-c2ccc(C#N)c(OC(=O)c3c(Cl)cccc3Cl)n2)cc1 | . | . | . | . | -6.2 | .
O=C(NCc1cccnc1)c1cccc2c1C(=O)N(C1CCCCC1)C2 | -2.6 | 1.7 | -9.7 | 25.5* | . | 0.3
C=CCOc1nc2c(c(=O)n(C)c(=O)n2C)n1Cc1c(Cl)cccc1Cl | 3.9 | -9.3 | -9.6 | 12.8 | . | 10.1
COCCN(CCOC)S(=O)(=O)c1ccc(C(=O)Nc2nc(C)c(C(C)=O)s2)cc1 | -4.7 | 6.7 | -9.0 | 0.1 | . | -2.6
Cc1cccc(-n2c(CCCN3C(=O)c4ccccc4C3=O)nc3ccccc3c2=O)n1 | 4.8 | -2.0 | 2.5 | 10.4 | . | 10.1
Clc1ccc2[nH]c(-c3ccccc3)cc2c1 | . | . | . | . | -10.5 | .
CCCc1cc(C(=O)NCc2cccs2)no1 | 5.0 | 50.1* | 36.8 | 0.7 | 21.7 | 0.5
O=C(c1ccccc1)c1ccc(N2CCCC2)cc1 | 3.3 | 77.2* | 30.5 | . | . | .
O=C(CSc1nc(-c2ccc(F)cc2)cs1)N1CCN(C(=O)c2ccco2)CC1 | 1.8 | -18.9 | -20.0 | 11.2 | . | 3.4
O=C(CCC1CCCC1)N1CCN(C(=O)c2ccco2)CC1 | 4.2 | -6.5 | 9.4 | 3.0 | 71.5* | 1.7
CCn1c(Cc2ccc(OC)cc2)nnc1SCC(=O)Nc1nc2ccccc2s1 | 2.5 | -14.5 | 13.6 | 4.5 | -11.0 | -0.6
Cc1[nH]nc2c1C(c1cccc(O)c1)C1=C(CC(C)(C)CC1=O)N2 (stereo unspecified) | 8.6 | 7.3 | -1.4 | 16.1 | -0.5 | 1.9
CN1CCN(C(=O)c2ccccc2NC(=O)Cc2ccccc2)CC1 | -1.0 | 1.2 | 22.5 | 1.7 | -12.9 | 0.2
Cc1cccc(OCC(=O)Nc2cc(C)ccc2O)c1 | 1.9 | 1.5 | 0.2 | 1.6 | 84.8* | 0.6
O=C(NCc1ccc2c(c1)OCO2)c1cnc2n(c1=O)CCS2 | 6.0 | -5.3 | 4.5 | -6.2 | -16.8 | -7.3
CCOC(=O)c1ccc(Oc2cc(C)nc(SC)n2)cc1 | -0.4 | 31.4 | 56.6* | -1.4 | -34.7 | 1.7
Cc1c(C)n(CC(O)CN2C(=O)c3ccccc3S2(=O)=O)c2ccccc12 (stereo unspecified) | . | . | . | . | 1.5 | .
O=C(NCCc1ccc(Cl)cc1)c1cnc2n(c1=O)CCS2 | 5.0 | 33.9 | 34.8 | 1.0 | . | -2.5
c1ccc(-c2onc3cc4c(cc23)OCCO4)cc1 | 6.3 | 28.4 | 74.3* | 22.1* | . | 0.7
CC(C)Sc1nnc(Nc2ccccc2)s1 | 2.6 | 105.8* | 44.2 | 0.6 | . | 3.5
O=C(C1COc2ccccc2O1)N1CCc2ccccc21 (stereo unspecified) | 4.9 | 54.0* | 30.2 | 5.7 | . | 6.1
CCCCOC(=O)C(C)Oc1ccc(=O)n(-c2ccccc2)n1 (stereo unspecified) | -2.4 | 3.5 | 57.3* | -6.2 | -1.9 | -6.6
CCS(=O)(=O)c1ccc2oc(Nc3ccccc3C)nc2c1 | -2.1 | 65.5* | 29.6 | 7.7 | 3.7 | -13.6
COc1ccc(NC(=O)C2CC(c3cc(OC)c(OC)c(OC)c3)=NO2)cc1OC (stereo unspecified) | 2.2 | 5.3 | 3.5 | 3.4 | . | 0.0
Cn1nccc1C(=O)OCC(=O)Nc1nc(-c2ccccc2)cs1 | 10.0 | 49.6* | 45.7 | 6.6 | . | 7.0
